Experimental findings from PubChem BioAssay AID493176 (Broad Institute, 2011) are described below.

Molecules are shown by their SMILES. Results filed as inconclusive are left out. Calls of active or inactive are those of the source.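 The calls were made as follows: active = every replicate test active, with falling luminescence and half-maximal potency within ten times the top tested dose; inconclusive = tests disagree, or partial flat loss or unreliable fit; inactive = all tests inactive, flat or rising signal or weak potency.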

Usually AC50 stands for the concentration giving half of the maximal activity seen.

Tested on in one test: not listed separately
The test can be described thus: killing of breast cancer stem-like cells, dose response, cell-based, HMLE_shECad, CellTiter-Glo luminescence, dry powder, set 3 (AID 493176). Conditions: HMLE_shECad viability, CellTiter-Glo luminescence, 72 h; at 19.5 µM (top of the series). The gist of the method:
(§1)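 Material: E-cadherin-knockdown HMLE cells (HMLE_shECad), CSC-like; Amount: 2000 cells per well; Buffer or medium: CSC medium without serum; Compound: pin-transferred compounds; Incubation: ≥4 h settling, then ~70-74 h compound treatment at 37 °C; Signal: CellTiter-Glo luminescence, reagent diluted 1:3 in PBS; Measure: viability from luminescence.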
A general note: In ATP-based viability assays light output follows the ATP content of the culture.
Regarding `O=C(c1ccccc1)c1coc2ccc(O)c(Br)c12`, the activity change, negative = inhibition is 1.46% (inactive).

The next test relates to HMLE_shECad viability, CellTiter-Glo luminescence, 72 h. The description is as above.
Details: not given
The gist of the method: as §1
In the case of `O=C(COc1ccc(Cl)cc1Cl)N/N=C/c1ccc[nH]1`, the half-maximal activity concentration (AC50) was 5.91 µM.

`CC(C)c1ccc(/C=C/C(=O)NC2=NCCS2)cc1`: the AC50 is 7.96 µM.

For `CC(C)(C)c1ccc2c(c1)OC(C(=O)NN=Cc1ccc[nH]1)CO2` (mixture of isomers), the AC50 was 2.21 µM.

As to `CN(c1ccccc1)S(=O)(=O)c1ccc(-c2ccccc2)cc1`, the AC50 is 12.7 µM.

As to `C/C(=N\NC(=O)c1cc(-c2cccc([N+](=O)[O-])c2)n[nH]1)c1ccccc1O`, the half-maximal activity concentration (AC50) was 8.72 µM.

Take `Cc1onc(-c2ccccc2)c1C(=O)Nc1sc2c(c1C#N)CCC(C)C2` (stereo unspecified): the AC50 is 7.81 µM.

`Nc1cc(Cl)ccc1Oc1ccc2ccccc2c1`: the AC50 is 10.5 µM.

Regarding `CCN1C(=O)/C(=C\N2CCN(c3cccc(Cl)c3)CC2)SC1=S`, the concentration at half-maximal activity (AC50) is 4.92 µM.

Turning to `Cc1cc(C)nc(NC(=O)/C=C/c2cccs2)c1`, the AC50 was 5.95 µM.

On to `Cc1csc(NC(=O)c2ccc(COc3ccccc3)o2)n1`, for which the half-maximal activity concentration (AC50) was 12.3 µM.

Consider `CC(=O)c1cccc(NS(=O)(=O)c2cc(-c3cnc(C4CC4)o3)ccc2C)c1`, for which the concentration at half-maximal activity (AC50) is 1.02 µM.

`Cc1ccc2nc(NC(=O)c3cccc(-c4cc5ccccc5oc4=O)c3)sc2c1`: the AC50 was 5.37 µM.

As for `O=C(Nc1ccccc1N1CCCC1)c1cccc(-c2cc3ccccc3oc2=O)c1`, the AC50 was 10 µM.

`CC(C)CC(=O)NC(NC(=S)Nc1sc2c(c1C#N)CCCC2)C(Cl)(Cl)Cl` (stereo unspecified): the AC50 is 0.619 µM.

`CCCCCCc1cc2cc(S(=O)(=O)c3ccc(Cl)cc3)c(=O)oc2cc1O`: the AC50 was 2.2 µM.
